# This is a sample that favours compounds with a hit; in the whole collection about 3.9% have one here.
# Gli-Sufu block: antagonists of Gli-Sufu signaling; inhibition, % at 5 µM; actives 0.74% (n = 340,000); Sufu-KO-LIGHT fibroblasts, Gli luciferase reporter luminescence; AID 588413;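 active = inhibition above about 55%, limit read from the data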;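 also: 0% = DMSO-treated cells and 100% = wells with medium but no cells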
# CHOP inh: inhibitors of CHOP induction in ER stress response; CHO-K1 CHOP-promoter luciferase, tunicamycin-induced, 15-18 h; inhibition, % at 10 µM; actives 3.8% (n = 220,000);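 active = compounds that reduced the stress-induced luciferase reporter signal by more than about 70% of percent inhibition, limit read from the data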;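 also: 0% = tunicamycin plus vehicle and 100% = wells without tunicamycin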
# UPR XBP1 act: adaptive UPR (XBP1) activation; CHO-XBP1 luciferase reporter, IRE1-XBP1 UPR activation, luminescence; percent of tunicamycin response, DMSO as zero; activation, % at 20 µM; actives 0.33% (n = 330,000); AID 463104;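 active = versus positive control, 20 µM dose yields 30% or more activation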;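 also: 100% = tunicamycin at 10 µg/mL and 0% = DMSO only wells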
#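 Material – CHO cell line with stable XBP1 luciferase reporter · Buffer or medium – F12 plus 10% FBS · Compound – single point, 20 µM final compound, 1% DMSO · Schedule – 16-18 h cell attachment at 37 °C, then 6 h compound exposure · Signal – Steady-Glo luminescence read · Benchmarks – high control tunicamycin 10 µg/mL final, low control DMSO vehicle only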
# Jurkat NFkB inh: lowers PMA/ionomycin-induced NF-kB signal in Jurkat cells | PMA/ionomycin-induced NF-kB luciferase reporter, luminescence | inhibition, % at 4 µM | actives 0.53% (n = 330,000); in the data active = inhibition above about 50%
# CHOP UPR activ: apoptotic UPR (CHOP) activation; activation, % at 10 µM; actives 0.34% (n = 330,000); CHO-CHOP luciferase reporter, luminescence; percent of tunicamycin response over DMSO baseline;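 active = at 10 µM dose, activation of 40% or more, normalized to positive control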;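 also: 100% = tunicamycin at 10 µg/mL and 0% = DMSO alone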
#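 System: CHO-CHOP luciferase reporter cell line; amount: 500 cells/well; buffer or medium: F12 medium containing 10% fetal bovine serum; incubation: 6 h compound exposure at 37 °C after overnight seeding; measured by: luciferase luminescence after 10 min with Steady-Glo reagent; evaluation: % reporter activation, DMSO baseline versus tunicamycin full activation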
# 697 NFkB inh: lowers PMA/ionomycin-induced NF-kB signal in 697 B cells. inhibition, % at 4 µM. actives 0.33% (n = 330,000). 697 B-cell NF-kB luciferase reporter, 16 h. AID 435022; in the data active = inhibition above about 35%
# Numbers without * were called inactive; . = no result shown.
SMILES,Gli-Sufu block,CHOP inh,UPR XBP1 act,Jurkat NFkB inh,CHOP UPR activ,697 NFkB inh
CC(OC(=O)c1ccc2ncsc2c1)C(=O)Nc1cccc(Cl)c1 (centres undefined),-14.8,.,0.0,-4.1,1.3,-3.2
O=C(NCCN1CCN(c2ccccc2F)CC1)c1cccn2c(=O)c3ccccc3nc12,5.7,76.1*,4.8,2.2,1.8,-32.6
CC(C)C[C@H](NC(=O)c1[nH]cnc1C(=O)Nc1ccc(CNC(=O)OC(C)(C)C)cc1)C(=O)OC(C)(C)C,-2.7,84.5*,11.5,-1.5,4.6,1.7
O=C(CN1C(=O)c2cccc([N+](=O)[O-])c2C1=O)OCC(=O)N1CCCCC1,-11.3,.,-3.8,-4.7,0.7,2.7
CC(=O)CSc1nc(C(F)(F)F)cc(=O)n1-c1ccccc1,-5.0,20.5,1.3,-7.5,-2.0,20.5
Fc1nc(F)c(F)c(NCCCNc2c(F)c(F)nc(F)c2F)c1F,7.5,87.6*,0.2,-0.6,0.6,-0.2
Cn1c(=O)n(C)c2cc([N+](=O)[O-])c(N3CCN(S(=O)(=O)c4ccc(C(C)(C)C)cc4)CC3)cc21,48.5,75.0*,4.5,30.9,13.7,-27.7
Cc1cc(C(=O)COC(=O)c2ccc[nH]c2=O)c(C)n1-c1ccccc1,-48.6,70.3*,-8.2,-29.8,-2.9,-63.1
CCC(=O)Oc1oc(-c2ccccc2)nc1C=Nc1ccccc1OC,10.8,93.1*,0.5,-8.7,4.2,-12.8
NC(=O)CC(NC(=O)Cc1cccc2ccccc12)c1ccc(NC2CCCCCC2)c([N+](=O)[O-])c1 (centres undefined),-6.9,95.5*,-0.5,2.7,-0.9,0.1
O=C(c1cccc(F)c1)N1CCN(c2cc(N3CCCCC3)c(F)cc2[N+](=O)[O-])CC1,10.7,73.2*,-2.0,12.4,0.8,0.2
Cc1ccccc1OCc1nc(-c2cccnc2)no1,-24.4,2.9,1.1,-38.7,1.4,-17.6
COCCn1c(SCC(=O)Nc2ccccc2C)nc2c(oc3ccccc32)c1=O,7.9,79.2*,-0.4,3.9,-0.5,-0.4
CCCCOc1ccc(CSCCNC(=S)Nc2ccccc2)cc1,25.1,28.0,1.4,32.2,-0.6,-20.9
COc1ccc(NC(=O)c2nc[nH]c2C(=O)N[C@@H](CC(C)C)C(=O)OC(C)(C)C)cc1,-11.6,76.1*,5.8,5.9,-0.5,-30.6
CCOc1ccc(C(=O)NNC(=O)CN2C(=O)C3CC=CCC3C2=O)cc1OC (centres undefined),-5.8,.,-4.1,-6.7,0.2,4.2
COc1cccc(OC)c1NC(=O)CN(C)S(=O)(=O)c1ccc2c(c1)OCCO2,-26.1,.,7.5,7.7,-1.5,4.8
Cc1nc(SCc2nc3ccc(C(F)(F)F)cc3[nH]2)c2oc3ccccc3c2n1,8.4,.,0.2,0.9,-1.8,12.5
Cc1ccc(C)c(OCC(O)CN2CCc3ccccc3C2)c1C (centres undefined),2.8,.,3.0,-0.2,1.4,11.5
CN1CCN(C(CNC(=O)C(=O)NC2CCCCC2)c2ccc(F)cc2)CC1 (centres undefined),10.9,.,0.3,6.4,0.8,15.4
CN(C)C(=O)c1cnc(-c2ccccc2)nc1-c1ccccc1,18.1,.,2.6,-10.6,1.7,3.8
CN(C)CCNc1ccc2nnn3c4ccc(O)cc4c(=O)c1c23,9.1,.,.,.,.,.
COc1cc(C(=O)N(Cc2ccccc2)c2cccc(C)c2)ccc1OC(F)F,9.2,.,0.4,21.4,-1.4,-8.4
O=C(CSc1nnnn1-c1ccc(Cl)cc1)Nc1cccnc1Cl,8.4,25.9,0.1,-0.4,1.0,-13.3
Cc1ccc(N/C=C/C(=O)C(C)(C)C)c(O)c1,6.1,85.6*,1.8,10.4,3.1,13.8
SMILES,Gli-Sufu block,CHOP inh,UPR XBP1 act,Jurkat NFkB inh,CHOP UPR activ,697 NFkB inh
CCCCc1nnc(NC(=O)CCN2C(=O)C3CC=CCC3C2=O)s1 (centres undefined),.,.,0.8,9.2,2.4,14.0
CSc1ccc(/C=N/S(=O)(=O)c2ccccc2)cc1,0.3,.,-3.7,-11.3,-1.2,10.7
COn1c(SC2CCCCC2)nc2ccccc2c1=O,-1.6,83.2*,1.1,3.8,1.6,-0.4
Cc1ccccc1OCc1nnc(SCC(=O)Nc2ccc3nc(SCC(=O)NC(C)(C)C)sc3c2)n1C,17.3,72.6*,-7.6,0.2,-2.7,-19.2
O=c1cc(N2CCCCC2)c(-c2ccccc2)nn1Cc1ccccc1,10.0,84.8*,0.0,-7.6,-0.2,-13.9
CC1=C(c2ccccc2)SC2=NCCN21,3.3,.,-4.8,-9.3,2.0,-7.4
